Rows were chosen to be rich in hits. Some 2.9% of all compounds tested hit in one or more screens of this group.
SENP8 block-1: inhibitors of human SENP8 protease; inhibition, % at 10 µM; purified SENP8, Z-RLRGG-aminoluciferin cleavage, luminescence; 330,000 tested, 1.2% active; Q96LD8; in the data active means inhibition above about 50%
Target sequence (Q96LD8 whole entry, looked up): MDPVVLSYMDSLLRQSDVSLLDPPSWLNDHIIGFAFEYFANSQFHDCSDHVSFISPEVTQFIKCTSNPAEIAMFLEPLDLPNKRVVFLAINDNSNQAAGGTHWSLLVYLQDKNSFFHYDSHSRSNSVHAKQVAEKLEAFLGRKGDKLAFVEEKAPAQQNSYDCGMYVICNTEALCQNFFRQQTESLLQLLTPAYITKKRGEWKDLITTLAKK
Apaf1 inhib: human Apaf-1 inhibition; O14727; 330,000 tested, 0.71% active; reconstituted apoptosome caspase-3 activity, DEVD-Rh110 fluorescence; AID 489030; inhibition, % at 20 µM; active means inhibition of at least 40% at 20 µM;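 further: plate controls were DMSO wells for no effect and DEVD-CHO caspase inhibitor wells for full effect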
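detection = Rh110 fluorescence intensity | test system = biochemical Apaf-1 apoptosome reconstitution | also added = cytochrome c and DEVD-Rh110 substrate | schedule = 30 min plus 50 min, RT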
SENP7 block: SENP7 protease inhibition; recombinant SENP7, Z-RLRGG-aminoluciferin luminescence, 40 min; 330,000 tested, 1.5% active; inhibition, % at 5 µM; AID 434973; Q9BQF6;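 active means inhibition above about 50% at the single test dose, limit read from the data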;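 further: plate controls were DMSO with enzyme for no effect and no enzyme buffer wells for full effect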
SENP8 block-2: inhibitors of human SENP8 protease; Q96LD8; recombinant SENP8, Nedd8 substrate fluorescence; inhibition, % at 20 µM; 360,000 tested, 0.64% active; in the data active means inhibition mostly above about 40%, no sharp cut-off; inactive means mostly below about 27%
SENP6 block: inhibitors of human SENP6 protease; Recombinant SENP6 catalytic domain, aminoluciferin luminescence; inhibition, % at 10 µM; 330,000 tested, 1.8% active;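 active means inhibition above about 50% at the single tested dose, limit read from the data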;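 further: plate controls were DMSO wells with enzyme for no effect and DMSO wells lacking enzyme for full effect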
SENP1 inh: SENP1 (human) catalytic domain inhibition; recombinant SENP1 catalytic domain, CyPet-SUMO1-YPet FRET cleavage; inhibition, % at 10 µM; 360,000 tested, 0.21% active; Q9P0U3; AID 624204;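 active means inhibition at least 30% at 10 µM, raw YFP signal under a set limit, fluorescence ratio 0.5 to 1.5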;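 further: 0% = enzyme with DMSO and 100% = no enzyme wells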
Target sequence (Q9P0U3 419-644 limits assumed): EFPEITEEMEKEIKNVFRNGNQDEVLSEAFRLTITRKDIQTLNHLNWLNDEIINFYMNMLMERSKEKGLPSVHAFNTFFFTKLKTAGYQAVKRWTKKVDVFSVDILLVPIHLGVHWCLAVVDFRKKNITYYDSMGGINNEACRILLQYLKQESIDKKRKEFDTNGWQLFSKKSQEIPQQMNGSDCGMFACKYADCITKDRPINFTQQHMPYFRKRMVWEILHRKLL
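Material – human SENP1 catalytic domain · Input – SENP1 enzyme, 20 pM final · Compound dosing – single concentration of 10 µM compound, 0.5% DMSO final · Timing – enzyme reaction for 50 min at room temperature, dark · Measured by – FRET fluorescence in CFP and YFP emission channels · Control set – no-enzyme wells low, DMSO-plus-enzyme wells high control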
SENP8 confirm: confirmation of human SENP8 protease inhibitors. inhibition, % at 12.5 µM. Recombinant SENP8, Z-RLRGG-aminoluciferin luminescence, 60 min. AID 488912. 6,200 tested, 40% active. shares compounds with SENP7 block;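 active means mean inhibition across replicates above about 50%, limit read from the data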
SENP6 conf: human SENP6 inhibition, confirmed | 6,200 tested, 58% active | AID 488915 | shares compounds with SENP7 block | recombinant SENP6, Z-RLRGG-aminoluciferin luminescence | inhibition, % at 12.5 µM
SENP7 confirm: human SENP7 inhibition, confirmed | shares compounds with SENP7 block | recombinant SENP7, Z-RLRGG-aminoluciferin luminescence, 40 min | inhibition, % at 12.5 µM | 6,200 tested, 69% active | AID 488917
Casp3 select: selectivity test for SENP inhibitors: human caspase-3 inhibition. shares compounds with SENP7 block. purified caspase-3, Z-DEVD-aminoluciferin luminescence, 60 min. inhibition, % at 12.5 µM. 6,200 tested, 60% active;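 active means mean inhibition above about 50%, limit read from the data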;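 further: plate controls were enzyme with DMSO for no effect and wells without caspase-3 for full effect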
SENP luc ctr: counter-screen for SENP inhibitors: luminescence interference. 6,200 tested, 39% active. shares compounds with SENP7 block. Pre-incubated SENP8/Z-RLRGG-aminoluciferin, luciferase luminescence interference. inhibition, % at 12.5 µM;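 active means mean inhibition above about 50% when retested at one dose, limit read from the data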;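 further: plate controls were DMSO wells with completed reaction for no effect and substrate without enzyme for full effect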
The depositor's hits bear a star; / = no result shown.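 How the source made its calls, unless noted: active means mean inhibition above about 50% in the one-dose retest (limit read from the data); inactive means the rest.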

SMILES	SENP8 block-1	Apaf1 inhib	SENP7 block	SENP8 block-2	SENP6 block	SENP1 inh	SENP8 confirm	SENP6 conf	SENP7 confirm	Casp3 select	SENP luc ctr
O=C(Nc1ccncc1)c1cc2ccccc2cc1O	96*	37	93*	-6	99*	-14	85*	99*	102*	97*	45
N#Cc1c(N(CCO)CCO)nc(N)c2c(N)nc3c(c12)CC(=O)N3CC1CCCO1 (centres undefined)	67*	98*	39	-408	-13	-38	-6	3	-6	1	3
COC(=O)CCC(=O)OC1(C)C(=O)C2=CN(Cc3ccccc3)C(c3ccc(OC)cc3)=CC2=C(Br)C1=O (centres undefined)	4	31	11	-73	14	-49	/	/	/	/	/
CC1CCCCN1C(=O)c1c([N+](=O)[O-])cnn1C (centres undefined)	-2	14	4	20	-2	0	/	/	/	/	/
COc1ccc(/C=C/C(=O)NCC(=O)N/N=C/c2cc(Br)ccc2OC)cc1	-3	7	84*	4	-6	1	3	0	-1	-2	-2
COc1ccc(C(=O)Nc2ccccc2C(=O)NC2CC2)c(OC)c1OC	/	/	/	19	/	1	/	/	/	/	/
Oc1ccc(-c2nc3ccccn3c2NCc2ccco2)cc1	5	-6	1	-496	56*	-15	25	20	61*	48	44
CC(NC(=O)c1ccc(Cl)c(S(=O)(=O)NC2CC2)c1)c1ccco1 (centres undefined)	/	/	/	9	/	0	/	/	/	/	/
COc1ccc(-c2cnn(-c3ccccc3)c2N)cc1OC	-12	2	-4	28	-14	1	/	/	/	/	/
O=C(N/N=C/c1c[nH]c2ccccc12)c1ccc2c(c1)OCCO2	31	17	48	-116	54*	-1	45	43	77*	55*	60*
COc1ccccc1Cn1nnc2c(=O)[nH]c(C3CCN(C(=O)c4ccc(C)cc4)CC3)nc21	9	19	4	11	-7	1	/	/	/	/	/
O=C(N/N=C/c1ccccc1Cl)c1nc2ccc([N+](=O)[O-])cc2c(=O)[nH]1	75*	6	46	-50	57*	-34	47	53*	48	50*	45
COc1ccccc1Cc1nc(-c2ccc(Br)o2)no1	-3	-2	5	-4	-1	-2	/	/	/	/	/
CC(C)(C)c1ccc(-c2ccc3c(c2)S(=O)(=O)c2ccccc2C3=O)cc1	-14	12	7	-27	-3	-1	/	/	/	/	/
Clc1nnc(N/N=C/c2ccccc2)c2ccccc12	74*	27	90*	9	94*	2	16	39	65*	36	21
COc1ccc(C(=O)Nc2cccc(OC)c2)cc1	79*	-13	92*	5	86*	-1	2	92*	101*	96*	91*
O=C1C(c2cc(=O)c3ccccc3[nH]2)=C(O)c2ccccc21	97*	-2	100*	23	98*	2	94*	99*	103*	96*	95*
CCOC(=O)CCCCCC(=O)Nc1ccc2c(c1)C(=O)N([C@@H](C)CO)C[C@@H](C)[C@H](CN(C)C(=O)Nc1ccccc1)OCCCC[C@H](C)O2	/	/	/	0	/	-3	/	/	/	/	/
O=C(Nc1nccs1)c1ccc2ccccc2c1	69*	6	72*	-1	73*	-2	81*	80*	93*	71*	80*
CCOC(=O)C(Oc1ccc(=O)n(-c2ccccc2)n1)C(C)=O (centres undefined)	-5	-18	84*	10	-22	0	7	10	7	4	2
N#Cc1cc([N+](=O)[O-])ccc1NC(=O)COC(=O)C1CCC(=O)N1 (centres undefined)	13	-1	5	10	-4	0	/	/	/	/	/
CC(=O)c1sc(NC(=O)c2cc(=O)c3ccccc3o2)nc1C	67*	2	64*	15	82*	4	79*	82*	96*	90*	48
